Experiments:
Type in all cases: cell membranes, Membrane
D(1A) dopamine receptor = D(1A) dopamine receptor (Rattus norvegicus, UniProt P18901); assay: Compound was evaluated for the inhibition of [3H]-SCH- 23390 binding to Dopamine receptor D1 of rat striatal membranes
Method in brief: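 Rat striatum homogenized in Tris-HCl pH 7.4, pellet washed twice at 20,000g and resuspended at 3.5 mg wet weight/mL in 50 mM Tris-HCl with 120 mM NaCl, 5 mM KCl, 2 mM CaCl2, 1 mM MgCl2. Triplicates, three separate days. IC50 by log-probit analysis.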

D(2) dopamine receptor [1] = molecular target: T1, D(2) dopamine receptor (Rattus norvegicus, UniProt P61169); assay: Compound was evaluated for the inhibition of [3H]spiperone binding to dopamine receptor D2 of rat striatal membranes
T1 sequence (P61169 whole entry): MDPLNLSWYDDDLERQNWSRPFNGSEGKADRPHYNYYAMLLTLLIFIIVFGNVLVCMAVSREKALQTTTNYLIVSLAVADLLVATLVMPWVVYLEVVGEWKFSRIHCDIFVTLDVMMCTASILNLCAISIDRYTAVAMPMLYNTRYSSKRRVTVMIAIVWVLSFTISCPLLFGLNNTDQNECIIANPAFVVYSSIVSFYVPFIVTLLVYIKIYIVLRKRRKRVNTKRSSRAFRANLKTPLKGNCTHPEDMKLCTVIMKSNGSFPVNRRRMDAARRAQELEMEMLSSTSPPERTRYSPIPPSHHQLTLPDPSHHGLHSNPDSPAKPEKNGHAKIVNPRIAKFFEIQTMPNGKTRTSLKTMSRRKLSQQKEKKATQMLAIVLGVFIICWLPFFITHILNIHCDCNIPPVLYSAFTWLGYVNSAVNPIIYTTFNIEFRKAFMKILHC
Method in brief: (§1)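 Rat striatal membranes were washed twice at 20,000g and suspended at 3.5 mg wet weight/mL in 50 mM Tris-HCl pH 7.4 with 120 mM NaCl, 5 mM KCl, 2 mM CaCl2, 1 mM MgCl2. Displacement of 0.1 nM [3H]spiperone (final) by 6-7 concentrations of test drug. Nonspecific binding defined with 1 μM (+)-butaclamol. Triplicates, repeated on three days. IC50 from log-probit plot.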

D(2) dopamine receptor [2] = molecular target: T1, D(2) dopamine receptor; assay: Compound was evaluated for the inhibition of [3H]spiperone binding to Dopamine receptor D2 of rat striatal membranes; method in brief: as §1

Chain of D(1A) dopamine receptor (P18901 whole entry): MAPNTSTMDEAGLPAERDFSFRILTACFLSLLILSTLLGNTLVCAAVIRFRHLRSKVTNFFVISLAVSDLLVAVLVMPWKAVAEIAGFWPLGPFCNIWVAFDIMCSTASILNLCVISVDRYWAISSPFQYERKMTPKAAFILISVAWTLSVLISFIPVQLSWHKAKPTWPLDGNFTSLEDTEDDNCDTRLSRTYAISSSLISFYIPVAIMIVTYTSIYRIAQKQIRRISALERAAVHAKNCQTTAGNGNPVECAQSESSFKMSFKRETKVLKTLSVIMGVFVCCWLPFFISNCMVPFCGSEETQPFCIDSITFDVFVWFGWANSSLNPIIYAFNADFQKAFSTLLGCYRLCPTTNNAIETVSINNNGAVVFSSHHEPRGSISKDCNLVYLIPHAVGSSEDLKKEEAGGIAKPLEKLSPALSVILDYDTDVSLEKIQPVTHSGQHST

Structure (SMILES) | IC50 (D(1A) dopamine receptor) | IC50 (D(2) dopamine receptor [1]) | IC50 (D(2) dopamine receptor [2])
CCCN(CCc1ccccc1)CCc1ccc(O)c(F)c1 | 38 µM | 0.58 µM | 
CCCN(CC)CCc1ccc(F)c(O)c1 | 11.1 µM | 1.97 µM | 
CCN(CCc1ccccc1)CCc1ccc(F)c(O)c1 | 8 µM |  | 
CCCN(CCC)CCc1ccc(F)c(O)c1 | 11.4 µM | 0.95 µM | 
CCCN(CCc1ccccc1)CCc1ccc(F)c(O)c1 | 10.9 µM | 0.25 µM | 
NCCc1ccc(F)c(O)c1 | 6.15 µM |  | 4.64 µM

Reference: ChEMBL document CHEMBL1124899 (J Med Chem, 1990)
